Experimental data from PubChem BioAssay.
Activity calls are given as the source filed them.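 How the source made its calls, unless noted: active means viability at or under a set limit in both replicates, limit being median viability minus 3 SD (cut at about 48% in these data, passing the limit was not always enough); inconclusive means at or under the limit in just one replicate; inactive means at or above the limit in both replicates.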

How the values were obtained:
[1] = HUVEC growth inhibition – cell-based, human, primary screen (AID 575;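 active means viability at or below 30% in both replicate assays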;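 further: 100% = median of untreated cell wells with 0.1% DMSO on each plate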); settings: HUVEC proliferation, CellTiter-Glo luminescence, 72 h; at 10 µM; stronger effect = lower value
Method in brief: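 Test system – primary HUVEC, no more than 12 passages · Dosing – one dose, 10 µM final, 0.1% DMSO · Times – 72 h treatment at 37 °C · Measured by – ATP-based CellTiter-Glo luminescent read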

[2] = H69AR cell proliferation blockers – human, duplicate replicates, primary screen (AID 580); settings: H69AR lung tumor cells viability, ATP luminescence, 72 h; at 10 µM; stronger effect = lower value;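 further: 100% = mean luminescence of untreated wells and 0% = no signal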
[3] = MRP1 drug-resistance reversers in H69AR cells – cell-based, doxorubicin co-treatment, pilot screen (AID 601;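 active means viability loss from added drug above about 55%, and viability with drug at most 40%, in both replicates, limit read from the data, passing the limit was not always enough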); settings: CellTiter-Glo, 72 h, at 10 µM; for differential viability (reversal): stronger effect = higher value
[4] = yeast transport mutant growth inhibition pilot in 384-well plates, post-Golgi transport modulator project (AID 636; in the data active means inhibition above about 31%); settings: absorbance 615 nm, about 18 h, stronger effect = higher value
[5] = growth suppression of yeast trafficking mutant, preliminary HTS, modulators of trafficking downstream of Golgi apparatus project, 1536-format plate, OD 615 nm (AID 637; in the data active means inhibition above about 30%); settings: yeast transport mutant growth, absorbance 615 nm, 18 h; stronger effect = higher value
[6] = H69AR cells + 2 uM doxorubicin, measured here: viability with 2 uM doxorubicin, stronger effect = lower value
[7] = H69AR cells, compound alone cytotoxicity

Row | SMILES | viability [1] | viability [2] | differential viability (reversal) ([3]; H69AR cells + 2 uM doxorubicin) | viability [3, 6] | viability [3, 7] | inhibition [4] | inhibition [5]
1 | Cn1c(=O)[nH]c(=O)c2c1nc(NCCCn1ccnc1)n2Cc1cccc(Br)c1 | 90.3% (inactive) | 81.7% (inactive) | 8.09% (inactive) | 73.6% | 81.7% | -5.47% (inactive) | 0.95% (inactive)
2 | COC(=O)Oc1c(Br)c(=O)oc2ccccc12 | 90.8% (inactive) | 83% (inactive) | 2.87% (inactive) | 80.1% | 83% | -0.4% (inactive) | -4.13% (inactive)
3 | COc1ccc(S(=O)(=O)N2CCC(C(=O)NCc3ccco3)CC2)cc1 | 93.8% (inactive) | 86.6% (inactive) | -1.91% (inactive) | 88.5% | 86.6% | -4.53% (inactive) | -3.97% (inactive)
4 | Cc1cc(N2C(=O)C(=O)/C(=C(/O)c3ccc(F)cc3)C2c2ccc(F)cc2)no1 (stereo unspecified) | 78.3% (inactive) | 91.3% (inactive) | 3.5% (inactive) | 87.8% | 91.3% | -5.47% (inactive) | 5.08% (inactive)
5 | CC1CN(c2nc3ccccc3nc2C(C#N)C(=O)NCc2ccc3c(c2)OCO3)CC(C)O1 (stereo unspecified) | 84.6% (inactive) | 91.2% (inactive) | -5.39% (inactive) | 96.6% | 91.2% | -4.93% (inactive) | 4.76% (inactive)
6 | COc1cccc(C(=O)Nc2cccc(C(=O)N3CCOCC3)c2)c1 | 97.1% (inactive) | 90.1% (inactive) | 13% (inactive) | 77.1% | 90.1% | -4.68% (inactive) | 0.32% (inactive)
7 | CCN(CC(=O)Nc1c(C(=O)OC)[nH]c2ccccc12)c1ccc2c(c1)OCO2 | 67.8% (inactive) | 72% (inactive) | -6.82% (inactive) | 78.8% | 72% | -5.2% (inactive) | -2.22% (inactive)
8 | CC(C)(C)OC(=O)N1CCN(c2ccc(NC(=O)c3cc4ccccc4oc3=O)cc2)CC1 | 103% (inactive) | 93% (inactive) | 8.14% (inactive) | 84.8% | 93% | -5.45% (inactive) | 1.59% (inactive)
9 | COc1cccc(-c2nc(-c3ccc(NC(=O)Cc4ccccc4OC)cc3)no2)c1 | 85.3% (inactive) | 90.6% (inactive) | 12.8% (inactive) | 77.8% | 90.6% | 9.09% (inactive) | -0.95% (inactive)
10 | CCn1c(SCc2cccc(C(F)(F)F)c2)nnc1-c1ccco1 | 93.9% (inactive) | 90.1% (inactive) | 9% (inactive) | 81.1% | 90.1% | -5.2% (inactive) | -0.16% (inactive)
11 | CC(C)(CSc1nncn1N)NS(=O)(=O)c1ccc(Cl)cc1 | 91.9% (inactive) | 98.3% (inactive) | 1.6% (inactive) | 96.7% | 98.3% | -2.27% (inactive) | -0.79% (inactive)
12 | Cc1csc(OCc2ccc(C#N)cc2)n1 | 98.6% (inactive) | 101% (inactive) | 16.2% (inactive) | 85% | 101% | -5.32% (inactive) | 3.97% (inactive)
13 | CCCSc1nc(N)c(C#N)c(-c2ccc(C)cc2)c1C#N | 79.6% (inactive) | 70.3% (inactive) | -10.1% (inactive) | 80.4% | 70.3% | -2.67% (inactive) | 4.76% (inactive)
14 | CCOc1ccccc1N1CCN(S(=O)(=O)c2cccc3nsnc23)CC1 | 84.1% (inactive) | 86.1% (inactive) | 4.72% (inactive) | 81.4% | 86.1% | 0.26% (inactive) | 10.9% (inactive)
15 | COc1ccc(S(=O)(=O)NC(C)C(=O)Nc2cccc(C(C)=O)c2)cc1 (stereo unspecified) | 114% (inactive) | 98.1% (inactive) | 9.17% (inactive) | 88.9% | 98.1% | -4.8% (inactive) | 0.16% (inactive)
16 | Cc1ccc(NC(=O)c2ccco2)c(NC(=O)c2cccs2)c1 | 92% (inactive) | 88.8% (inactive) | -1.08% (inactive) | 89.9% | 88.8% | -3.73% (inactive) | 8.57% (inactive)
17 | c1ccc(OCCOc2ncnc3sccc23)cc1 | 100% (inactive) | 98.7% (inactive) | 7% (inactive) | 91.7% | 98.7% | -0.26% (inactive) | -1.75% (inactive)
18 | Cc1cc(/C=c2/sc3nc4ccccc4n3c2=O)c(C)n1-c1ccccn1 | 77.6% (inactive) | 63% (inactive) | -2.23% (inactive) | 65.2% | 63% | 2.4% (inactive) | -0.48% (inactive)
19 | CCNc1oc(COc2ccccc2F)nc1C#N | 89.8% (inactive) | 100% (inactive) | 22.9% (inactive) | 77.4% | 100% | -2.6% (inactive) | 1.43% (inactive)

Row | SMILES | viability [1] | viability [2] | differential viability (reversal) ([3]; H69AR cells + 2 uM doxorubicin) | viability [3, 6] | viability [3, 7] | inhibition [4] | inhibition [5]
20 | O=C(NC(NC1CCS(=O)(=O)C1)C(=O)c1cccs1)c1ccccc1 (stereo unspecified) | 106% (inactive) | 106% (inactive) | 7.72% (inactive) | 98.2% | 106% | -1.17% (inactive) | -3.33% (inactive)
21 | COc1ccccc1-c1c(C)nn2c(C)c(C(C)=O)cnc12 | 111% (inactive) | 94.3% (inactive) | 10.3% (inactive) | 84% | 94.3% | -6.1% (inactive) | 1.27% (inactive)
22 | Cc1ccccc1NC(=O)C1CCC(C)(C(=O)O)C1(C)C (stereo unspecified) | 92.7% (inactive) | 99.8% (inactive) | 0.94% (inactive) | 98.8% | 99.8% | -0.78% (inactive) | -7.3% (inactive)
23 | Cc1cc(/N=C/N(C)C)on1 | 82.4% (inactive) | 93.7% (inactive) | 12% (inactive) | 81.7% | 93.7% | -4.94% (inactive) | 2.06% (inactive)
24 | COc1cc(S(=O)(=O)N(C)C)ccc1F | 95.4% (inactive) | 91.7% (inactive) | 9.55% (inactive) | 82.1% | 91.7% | -6.67% (inactive) | 3.65% (inactive)
25 | CCOC(=O)C1=C(CC)Nc2ccccc2N=C1NC(=O)Nc1ccccc1OC | 50.5% (inactive) | 74% (inactive) | -0.52% (inactive) | 74.5% | 74% | 0.52% (inactive) | 1.11% (inactive)
26 | O=C(CCCn1c(=O)c2sccc2n(Cc2ccc(F)cc2)c1=O)NCc1ccco1 | 51.1% (inactive) | 27.4% (active) | -52% (inactive) | 79.4% | 27.4% | -0.39% (inactive) | -4.44% (inactive)
27 | Cc1ccc(O)c(C(=O)c2cc(C#N)c(=O)n(CC3CCCO3)c2)c1 (stereo unspecified) | 93.2% (inactive) | 89.7% (inactive) | -2.82% (inactive) | 92.6% | 89.7% | -1.3% (inactive) | 0.16% (inactive)
28 | COC(=O)c1ccccc1NC(=O)N1CCCC1 | 108% (inactive) | 103% (inactive) | 13.2% (inactive) | 90.1% | 103% | -3.2% (inactive) | -5.56% (inactive)
29 | COc1cccc(C(=O)Nc2cnc(NC(=O)c3ccco3)cc2C)c1 | 103% (inactive) | 86.6% (inactive) | 8.55% (inactive) | 78.1% | 86.6% | -2.21% (inactive) | -4.44% (inactive)
30 | CC1(C)CC(=O)C2=C(C1)Nc1nc(SCCN3CCOCC3)[nH]c(=O)c1C2c1cccs1 (stereo unspecified) | 99.6% (inactive) | 89.9% (inactive) | 2.1% (inactive) | 87.8% | 89.9% | 1.69% (inactive) | 24% (inactive)
31 | Cc1ccc(S(=O)(=O)N2CCCC2C(=O)OCc2ccco2)cc1 (stereo unspecified) | 96% (inactive) | 77.2% (inactive) | 0.425% (inactive) | 76.8% | 77.2% | -6.58% (inactive) | -7.62% (inactive)
32 | CN1CCCC(OC(=O)c2ccc3c(c2)OCCO3)C1 (stereo unspecified) | 103% (inactive) | 106% (inactive) | 19.1% (inactive) | 86.7% | 106% | -4.4% (inactive) | -2.06% (inactive)
33 | O=C1CN(c2ccccc2F)C(=O)CN1c1ccccc1F | 112% (inactive) | 102% (inactive) | 10.3% (inactive) | 92.2% | 102% | -1.97% (inactive) | -0.63% (inactive)
34 | CSc1ccccc1NS(=O)(=O)c1ccccc1 | 101% (inactive) | 102% (inactive) | 10.8% (inactive) | 90.8% | 102% | -4.61% (inactive) | 0% (inactive)
35 | Cc1ccc(-c2nnn(CC(=O)N(CC(=O)NCC3CCCO3)c3ccccc3)n2)o1 (stereo unspecified) | 88.7% (inactive) | 90.9% (inactive) | 2.55% (inactive) | 88.4% | 90.9% | -5.97% (inactive) | -1.11% (inactive)
36 | CCn1c(C)nc2cc(C(=O)OC(C(F)(F)C(F)F)C(F)(F)C(F)F)ccc21 | 58.4% (inactive) | 79.2% (inactive) | 0.115% (inactive) | 79.1% | 79.2% | -2.47% (inactive) | 3.97% (inactive)
37 | c1ccc(CC2CCN(Cc3nc(-c4ccccc4)no3)CC2)cc1 | 65.1% (inactive) | 87.9% (inactive) | -4.31% (inactive) | 92.2% | 87.9% | -5.13% (inactive) | 0.95% (inactive)
38 | Cc1c(O)c(CN2CCCC(C)C2)cc2c3c(c(=O)oc12)CCC3 (stereo unspecified) | 93.3% (inactive) | 83.1% (inactive) | -2.96% (inactive) | 86.1% | 83.1% | -6.97% (inactive) | -2.38% (inactive)
